For experiment [1], the system named is Canis familiaris. As to the kind of experiment: Percent increase in contractile force (CF) in anesthetized open-chest dogs iv administration of 8.75 mg/kg. Type of experiment: functional, Canis lupus familiaris. In a few lines: (§1)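 Anesthetized open-chest dogs. After a right thoracotomy, contractile force was recorded by a Walton Brodie strain gauge sutured to the right ventricle at 100 g baseline tension. Compound was given iv by infusion pump into a femoral vein, one drug per animal, in three to four stepwise increasing doses. Each dose ran over 5 min, starting once the previous dose's effect peaked. Values are % increase over predrug control vs cumulative mg/kg dose.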

The test system of experiment [2] is Canis familiaris. As to the kind of experiment: Percent change in mean arterial blood pressure (MAP) in anesthetized open chest dogs iv administration at 8.75 mg/kg. It counts as functional, Canis lupus familiaris. In a few lines: (§2)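 Anesthetized open-chest dogs, one drug per animal. Compound is in DMF diluted to 10% in saline, or given as the HCl salt in saline. It is infused into the femoral vein by pump at 0.58-2.2 mL/min in 3-4 stepwise cumulative doses, each over 5 min after the prior peak. Readings are CF by right-ventricle strain gauge, dP/dtmax by Millar LV catheter, HR by cardiotachometer and MAP from femoral artery, as % change from predrug control.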

Experiment [3] has as its system Canis familiaris. As to the kind of experiment: Percent change in heart rate (HR) in anesthetized open chest dogs after a iv dose of 8.75 mg/kg. It counts as functional, Canis lupus familiaris. In a few lines: as §2
The subject of experiment [4] is Canis familiaris. As to the kind of experiment: Percent change in left ventricular pressure (dP/dtmax) in anesthetized dog after iv administration at 8.75 mg/kg. It counts as functional, Canis lupus familiaris, Heart left ventricle. The gist of the method: as §2
Experiment [5] deals with Canis familiaris. As to the kind of experiment: Percent change in heart rate (HR) in anesthetized open chest dogs after a iv dose of 1.75 mg/kg. It counts as functional, Canis lupus familiaris. In a few lines: as §2
Experiment [6] has as its system Canis familiaris. As to the kind of experiment: Percent increase in contractile force (CF) in anesthetized open-chest dogs iv administration of 1.75 mg/kg. Type of experiment: functional, Canis lupus familiaris. The gist of the method:
as §1

Experiment [7] relates to Canis familiaris. As to the kind of experiment: Percent change in left ventricular pressure (dP/dtmax) in anesthetized dog after iv administration at 1.75 mg/kg. Type of experiment: functional, Canis lupus familiaris, Heart left ventricle. The gist of the method: as §2
Experiment [8] has as its system Canis familiaris. As to the kind of experiment: Percent change in mean arterial blood pressure (MAP) in anesthetized open chest dogs iv administration at 1.75 mg/kg. It counts as functional, Canis lupus familiaris. In a few lines:
as §2

The test system of experiment [9] is Canis familiaris. As to the kind of experiment: Percent change in heart rate (HR) in anesthetized open chest dogs after a iv dose of 3.75 mg/kg. It counts as functional, Canis lupus familiaris. The gist of the method: as §2
In experiment [10] the test system is Canis familiaris. As to the kind of experiment: Percent change in left ventricular pressure (dP/dtmax) in anesthetized dog after iv administration at 3.75 mg/kg. It counts as functional, Canis lupus familiaris, Heart left ventricle. The gist of the method: as §2
For experiment [11], the system named is Canis familiaris. As to the kind of experiment: Percent change in mean arterial blood pressure (MAP) in anesthetized open chest dogs iv administration at 3.75 mg/kg. It counts as functional, Canis lupus familiaris. The gist of the method: as §2
In experiment [12] the test system is Canis familiaris. As to the kind of experiment: Percent increase in contractile force (CF) in anesthetized open-chest dogs iv administration of 3.75 mg/kg. Type of experiment: functional, Canis lupus familiaris. The gist of the method: as §1
Experiment [13] relates to Canis familiaris. As to the kind of experiment: Percent change in mean arterial blood pressure (MAP) in anesthetized open chest dogs iv administration at 0.375 mg/kg. Type of experiment: functional, Canis lupus familiaris. In a few lines: as §2
In experiment [14] the test system is Canis familiaris. As to the kind of experiment: Percent change in left ventricular pressure (dP/dtmax) in anesthetized dog after iv administration at 0.375 mg/kg. It counts as functional, Canis lupus familiaris, Heart left ventricle. In a few lines:
as §2

The test system of experiment [15] is Canis familiaris. As to the kind of experiment: Percent increase in contractile force (CF) in anesthetized open-chest dogs iv administration of 0.375 mg/kg. It counts as functional, Canis lupus familiaris. The gist of the method: as §1
The subject of experiment [16] is Canis familiaris. As to the kind of experiment: Percent change in heart rate (HR) in anesthetized open chest dogs after a iv dose of 0.375 mg/kg. Type of experiment: functional, Canis lupus familiaris. In a few lines:
as §2

Experiment [17] relates to Canis familiaris. As to the kind of experiment: (§3) Percent change in heart rate (HR) in anesthetized open chest dogs after a iv dose of 0.1 mg/kg. Type of experiment: functional, Canis lupus familiaris. The gist of the method: as §2
Experiment [18] concerns the target Phosphodiesterase 3 (Homo sapiens, UniProt Q14432+Q13370). As to the kind of experiment: Inhibition of phosphodiesterase fraction III in anesthetized open chest dogs. It counts as functional, Canis lupus familiaris. The settings on record: target entry is the homologue from another species. In a few lines:
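Enzyme is dog heart PDE-III, the third DEAE-cellulose fraction eluted at 800 mM sodium acetate. Compounds are tested at 0.01–1000 μM with 0.25 μM cAMP containing [³H]cAMP, in 0.05 M Tris-HCl pH 7.4 with 5 mM MgCl2. The reaction is stopped by heat, then snake venom converts product to adenosine. [³H]adenosine is counted by scintillation after Dowex separation. IC50 comes from ≥2 determinations, each in duplicate.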

Experiment [19] deals with Canis familiaris. As to the kind of experiment: Percent increase in left ventricular pressure (dP/dtmax) of anesthetized dog after id administration at 1 mg/kg. Type of experiment: functional, Canis lupus familiaris, Heart left ventricle. The settings on record: route intraduodenal. In a few lines: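 Anesthetized open-chest dogs. Left ventricular pressure was measured by Millar catheter and dP/dtmax derived. Compound was given as a 10-mL bolus into the duodenum through a catheter placed 2 cm distal to the pylorus via flank incision. Dissolved in DMF diluted to 10% in saline, or as HCl salt in saline. Response is % change over predrug control, monitored continuously.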

Experiment [20] has as its system Canis familiaris. As to the kind of experiment: Percent change in heart rate (HR) in anesthetized open chest dogs after a iv dose of 1 mg/kg. Type of experiment: functional, Canis lupus familiaris. The gist of the method: as §2
Experiment [21] deals with Canis familiaris. As to the kind of experiment: Percent change in mean arterial blood pressure (MAP) in anesthetized open chest dogs iv administration at 1 mg/kg. Type of experiment: functional, Canis lupus familiaris. In a few lines: as §2
The subject of experiment [22] is Canis familiaris. As to the kind of experiment: Percent increase in contractile force (CF) in anesthetized open-chest dogs id administration of 1 mg/kg. The settings on record: route intraduodenal. It counts as functional, Canis lupus familiaris. In a few lines: (§4)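 Anesthetized open-chest dogs. A 10-mL bolus is injected into the duodenum through a catheter placed 2 cm distal to the pylorus. Contractile force is measured with a Walton Brodie strain gauge sutured to the right ventricle, at a baseline tension of 100 g, and monitored continuously. Results are given as % increase from predrug control against cumulative dose.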

The subject of experiment [23] is Canis familiaris. As to the kind of experiment: 50% increase in contractile force in one to three anesthetized dogs administered intravenously. Type of experiment: functional. To be noted: Canis lupus familiaris, iv. In a few lines:
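Anesthetized dogs (one to three). Compound is infused iv in three to four stepwise increasing doses, each over 5 min once the previous effect has peaked. Contractile force is recorded with a Walton Brodie strain gauge on the right ventricle. The dose (μg/kg) giving a 50% rise over control CF is read from the dose-response curve, graphically (n < 3) or by linear regression (n ≥ 3).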

Experiment [24] concerns Canis familiaris. As to the kind of experiment: Percent change in left ventricular pressure (dP/dtmax) in anesthetized dog after iv administration at 0.1 mg/kg. It counts as functional, Canis lupus familiaris, Heart left ventricle. The gist of the method:
as §2

The subject of experiment [25] is Canis familiaris. As to the kind of experiment: Percent increase in contractile force (CF) in anesthetized open-chest dogs iv administration of 0.1 mg/kg. Type of experiment: functional, Canis lupus familiaris. The gist of the method:
as §2

Experiment [26] deals with Canis familiaris. As to the kind of experiment: (§5) Percent change in mean arterial blood pressure (MAP) in anesthetized open chest dogs iv administration at 0.1 mg/kg. It counts as functional, Canis lupus familiaris. In a few lines: as §2
The subject of experiment [27] is Canis familiaris. As to the kind of experiment: Percent increase in contractile force (CF) in anesthetized open-chest dogs iv administration of 0.100 mg/kg. Type of experiment: functional, Canis lupus familiaris. To be noted: dose 0.1 mg/kg. The gist of the method:
as §2

Experiment [28] relates to Canis familiaris. Described as §3. Type of experiment: functional, Canis lupus familiaris. In a few lines:
as §2
The source holds these as a separate data set.

Experiment [29] has as its system Canis familiaris. As to the kind of experiment: Percent increase in contractile force (CF) in anesthetized open-chest dogs id administration of 0.100 mg/kg. To be noted: dose 0.1 mg/kg; route intraduodenal. Type of experiment: functional, Canis lupus familiaris. In a few lines:
as §4

Experiment [30] deals with Canis familiaris. The experiment is described as §5. Type of experiment: functional, Canis lupus familiaris. The gist of the method: as §2
The source holds these as a separate data set.

`COc1ccc2cc(O)ncc2c1OC`: the Increase in [1] is on record as 60%; in [4], 34%. The Change in experiment [2] is reported as -7%; in experiment [3], 13%.
For `COc1cc2cc(O)nc(C)c2cc1OC`, the results for the Change in experiment [5] and in experiment [8] were 25% and -32%, respectively. Also, the Increase was determined as 100% in [6] and 55% in experiment [7].
On to `Cc1nc(O)cc2cc3c(cc12)OCO3`, for which the Change is 13% in experiment [9] and -10% in experiment [11]. Also, the Increase was found to be 32% in experiment [10] and 82% in [12].
For `COc1cc2c(C)nc(OC(C)=O)c(Br)c2cc1OC`, the values for the Change in experiment [13] and in [16] were -33% and 15%, respectively. Also, the values for the Increase in experiment [14] and in experiment [15] were 60% and 117%, respectively.
In general, IC50 refers to the midpoint of a concentration-inhibition curve. A high value points to lower potency. The ED50 is the midpoint of the dose-response relation. A higher ED50 goes with weaker potency. As to `COc1cc2c(C)nc(O)c(C)c2cc1OC`, the Change in experiment [17] was 15%; in experiment [20], 8%; in [21], -6%; in [26] it was -4%. Also, the half-maximal inhibitory concentration (IC50) in experiment [18] was determined as 10 µM. Moreover, the Increase in experiment [19] was 30%; in [22] it was 64%; in [24] it was 48%; in experiment [25] it was 80%. Further, in [23], the 50% effect level (ED50) was put at a dose of 0.04 mg/kg.
With `Cc1[nH]c(=O)c(C#N)cc1-c1ccncc1` [MILRINONE], the Change in [17] is listed as 15%; in experiment [28], 14%; in [26], -3%; in experiment [30] it was -13%. Moreover, the Increase in experiment [27] is 105%; in experiment [19], 36%; in experiment [24], 76%; in [29], 85%.
